Data taken from ChEMBL document CHEMBL2046340, “Naphthoquinones from Onosma paniculata induce cell-cycle arrest and apoptosis in melanoma Cells” (J Nat Prod, 2012).
Active and inactive are the calls of the source. The calls are words filed in the database; no cut-off is given here.

Columns and labels:
[1] = tested on: CCRF-CEM; assay: Cytotoxicity against human CCRF-CEM cells after 72 hrs by XTT assay; assay type: functional, cell-based
Summary of the method: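 CCRF-CEM leukaemia cells in RPMI 1640 with 2 mM glutamine and 10% FBS, 37 °C, 5% CO2. Seeded at 10 000 cells/well and exposed for 72 h to at least eight concentrations, freshly diluted from DMSO into medium (vehicle 0.5% DMSO). XTT with electron coupling reagent was read after 4 h. IC50 came from a four-parameter logistic fit over two passages × three wells; six independent experiments.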

[2] = tested on: MDA-MB-231; assay: Cytotoxicity against human MDA-MB-231 cells after 72 hrs by XTT assay; assay type: functional, cell-based; settings: MDA-MB-231, 72 h
Summary of the method: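 MDA-MB-231 breast cancer cells, RPMI 1640 with 2 mM glutamine and 10% FBS, 37 °C in 5% CO2. Seeded at 5000 cells/well, adhered overnight, then 72 h exposure over at least eight concentrations with 0.5% DMSO vehicle. XTT readout after 1.5 h. Four-parameter logistic IC50 from two passages each in three wells; mean ± SEM of six experiments.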

[3] = tested on: U-251; assay: Cytotoxicity against human U251 cells after 72 hrs by XTT assay; assay type: functional, cell-based; settings: U-251, 72 h
Summary of the method: (§1)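 U251 glioblastoma and HCT 116 colon cells grown in high-glucose DMEM with 2 mM glutamine and 10% FBS. 5000 cells/well attached overnight, then received at least eight concentrations for 72 h (0.5% DMSO vehicle). XTT read 1.5 h after addition. IC50 by four-parameter logistic fit; two passages × three wells, six independent experiments, mean ± SEM.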

[4] = tested on: HCT-116; assay: Cytotoxicity against human HCT116 cells after 72 hrs by XTT assay; assay type: functional, cell-based; settings: HCT-116, 72 h; summary of the method: as §1
[5] = Cytotoxicity against human SBcl2 cells after 72 hrs by XTT assay; assay type: functional, cell-based; settings: SBcl2, 72 h
Summary of the method: (§2)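 Melanoma lines (SBcl2, WM35, WM9, WM164) kept in RPMI 1640 with 2 mM glutamine and 2% FBS, 37 °C, 5% CO2. Plated at 5000 cells/well overnight and treated 72 h across at least eight concentrations (freshly diluted from DMSO; vehicle 0.5% DMSO). XTT absorbance read after 1.5 h. IC50 from four-parameter logistic curves; two passages in triplicate, six experiments, mean ± SEM.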

[6] = Cytotoxicity against human WM35 cells after 72 hrs by XTT assay; assay type: functional, cell-based; settings: WM35, 72 h; summary of the method: as §2
[7] = Cytotoxicity against human WM9 cells after 72 hrs by XTT assay; assay type: functional, cell-based; settings: WM9, 72 h; summary of the method: as §2
[8] = Cytotoxicity against human WM164 cells after 72 hrs by XTT assay; assay type: functional, cell-based; settings: WM164, 72 h; summary of the method: as §2
[9] = tested on: MRC5; assay: Cytotoxicity against human MRC5 cells after 72 hrs by XTT assay; assay type: cell-based; settings: MRC5, 72 h
Summary of the method: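 MRC-5 lung fibroblasts in MEM with 2 mM glutamine and 10% FBS. Seeded at 10 000 cells/well, attached overnight, then treated 72 h with at least eight concentrations (DMSO stock diluted in medium, 0.5% DMSO vehicle). XTT was added and read 1.5 h later. IC50 came from a four-parameter logistic curve; two passages × triplicate wells, six independent experiments, mean ± SEM.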

[10] = tested on: MRC5; assay: Selectivity ratio of IC50 for human MRC5 cells to IC50 for human CCRF-CEM cells
Summary of the method: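 The ratio uses XTT viability IC50s from a 72 h exposure. MRC-5 fibroblasts were grown in MEM and CCRF-CEM cells in RPMI 1640, both with 10% FBS; both were seeded at 10 000 cells/well. XTT was read after 1.5 h (MRC-5) or 4 h (CCRF-CEM). IC50s came from four-parameter logistic fits over at least eight concentrations, six independent experiments.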

[11] = tested on: SBcl2; assay: Induction of morphological changes in human SBcl2 cells assessed as less density and round shape phenotype with fewer dendrites of cells at IC50 after 24 to 48 hrs; assay type: functional, cell-based
[12] = tested on: WM35; assay: Induction of morphological changes in human WM35 cells assessed as less density and round shape phenotype with fewer dendrites of cells at IC50 after 24 to 48 hrs; assay type: functional, cell-based
[13] = tested on: WM9; assay: Induction of morphological changes in human WM9 cells assessed as less density and round shape phenotype with fewer dendrites of cells at IC50 after 24 to 48 hrs; assay type: functional, cell-based
[14] = tested on: WM164; assay: Induction of morphological changes in human WM164 cells assessed as less density and round shape phenotype with fewer dendrites of cells at IC50 after 24 to 48 hrs; assay type: functional, cell-based
[15] = Cell cycle arrest in human WM9 cells assessed as accumulation at G2/M phase at IC50 after 12 to 72 hrs using propidium iodide staining by FACS analysis; assay type: functional, cell-based
Summary of the method: (§3)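 Melanoma lines were kept in RPMI 1640 with 2 mM L-glutamine, 2% FBS and penicillin/streptomycin at 37 °C under 5% CO2. Cells were exposed for 12–72 h, with 0.5% DMSO vehicle controls, then trypsinized. 5 × 10^5 cells were fixed in ice-cold 70% EtOH for 10 min at 4 °C, washed in PBS and stained with PI/RNase A for 15 min at 37 °C. Phases were read by flow cytometry; n = 3 means.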

[16] = Cell cycle arrest in human WM164 cells assessed as accumulation at G2/M phase at IC50 after 12 to 72 hrs using propidium iodide staining by FACS analysis; assay type: functional, cell-based; summary of the method: as §3
[17] = Cell cycle arrest in human SBcl2 cells assessed as increase of cells accumulation at S phase at IC50 after 12 to 72 hrs using propidium iodide staining by FACS analysis; assay type: functional, cell-based; summary of the method: as §3
[18] = Cell cycle arrest in human WM35 cells assessed as increase of cells accumulation at S phase at IC50 after 12 to 72 hrs using propidium iodide staining by FACS analysis; assay type: functional, cell-based; summary of the method: as §3
[19] = Induction of apoptosis in human WM9 cells assessed as accumulation at sub-G1 phase at IC50 after 24 […]
[20] = Induction of apoptosis in human WM35 cells assessed as accumulation at sub-G1 phase at IC50 after 24 […]
[21] = tested on: SBcl2; assay: Induction of apoptosis in human SBcl2 cells assessed as accumulation at sub-G1 phase at IC50 after 24 […]
[22] = tested on: WM164; assay: Induction of apoptosis in human WM164 cells assessed as increased accumulation at sub-G1 phase at IC50 after 24 […]

| SMILES | IC50 [1] | IC50 [2] | IC50 [3] | IC50 [4] | IC50 [5] | IC50 [6] | IC50 [7] | IC50 [8] | IC50 [9] | Ratio IC50 [10] | further results |
| --- | --- | --- | --- | --- | --- | --- | --- | --- | --- | --- | --- |
| CC(C)=CC[C@@H](OC(=O)C=C(C)C)C1=CC(=O)c2c(O)ccc(O)c2C1=O [DIMETHYLACRYLSHIKONIN] | 1.9 µM | 23.2 µM | 30.8 µM | 20 µM | 1.1 µM | 2.3 µM | 2.7 µM | 8.3 µM | 2.4 µM | 1.3 | Activity [11]: Active; Activity [12]: Active; Activity [13]: Active; Activity [14]: Active; Activity [15]: Active; Activity [16]: Active; Activity [17]: Active; Activity [18]: Active; Activity [19]: 20%; Activity [20]: 20%; Activity [21]: 20%; Activity [22]: 20% |
| CC(C)=CC[C@@H](OC(=O)CC(C)(C)O)C1=CC(=O)c2c(O)ccc(O)c2C1=O [BETA-HYDROXYISOVALERYLSHIKONIN] | 0.6 µM | 4.6 µM | 23.6 µM | 4.1 µM | 8.3 µM | 13 µM | 12.7 µM | 30.9 µM | 3.9 µM | 6 | – |
| CC(=O)O[C@H](CC=C(C)C)C1=CC(=O)c2c(O)ccc(O)c2C1=O [ACETYLSHIKONIN] | 1 µM | 11.3 µM | 15.9 µM | 9 µM | 13 µM | 30.7 µM | 23.5 µM | 71.5 µM | 2.6 µM | 2.6 | – |
| CC[C@]1(O)C[C@@H]2CN(CCc3c([nH]c4ccccc34)[C@@](C(=O)OC)(c3cc4c(cc3OC)N(C)[C@H]3[C@@](O)(C(=O)OC)[C@H](OC(C)=O)[C@]5(CC)C=CCN6CC[C@]43[C@@H]65)C2)C1 [VINBLASTINE] | 0.0094 µM | 0.031 µM | 0.0081 µM | 0.0087 µM | 0.011 µM | 0.0035 µM | 0.015 µM | 0.0042 µM | 0.024 µM | – | – |
